Results from ChEMBL document CHEMBL1938234, “Cytotoxic and antimalarial azaphilones from Chaetomium longirostre” (J Nat Prod, 2011).

Columns and labels:
Plasmodium falciparum = assay: Antimalarial activity against multidrug-resistant Plasmodium falciparum K1 assessed as inhibition of [3H]-hypoxanthine incorporation; assay type: functional, organism-based
Method in brief: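 In vitro culture of the K1 multidrug-resistant P. falciparum strain followed the Trager–Jensen method. Activity was scored by the Desjardins microculture radioisotope technique, reading [3H]-hypoxanthine uptake by the parasites. IC50 was taken as the concentration giving 50% reduction in parasite growth. Dihydroartemisinin served as the reference standard.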

NCI-H187 = assay: Cytotoxicity against human NCI-H187 cells by SRB assay; assay type: functional, cell-based
KB = assay: Cytotoxicity against human KB cells by SRB assay; assay type: functional, cell-based
MCF7 = assay: Cytotoxicity against human MCF7 cells by SRB assay; assay type: functional, cell-based
[1] = Plasmodium falciparum, K1, read-out: IC50
[2] = Homo sapiens, NCI-H187, read-out: IC50
[3] = Homo sapiens, MCF7, read-out: IC50

SMILES | IC50 (Plasmodium falciparum; [1]) [nM] | IC50 (NCI-H187; [2]) [nM] | IC50 (KB) [nM] | IC50 (MCF7; [3]) [nM] | IC50 (NCI-H187; nci-h187) | IC50 (MCF7; mcf7) | IC50 (Plasmodium falciparum)
C[C@H]1[C@@H](O)O[C@@H]2O[C@@]3(C)CC[C@H]4[C@H](C)CC[C@@H]1[C@@]24OO3 [ARTENIMOL] | 4 | – | – | – | – | – | –
COc1cccc2c1C(=O)c1c(O)c3c(c(O)c1C2=O)C[C@@](O)(C(=O)CO)C[C@@H]3O[C@H]1C[C@H](N)[C@H](O)[C@H](C)O1 [DOXORUBICIN] | – | 110 | 330 | 2290 | – | – | –
Cc1c2ccncc2c(C)c2c1[nH]c1ccccc12 [ELLIPTECINE] | – | 1820 | 1250 | – | – | – | –
CCC(C)CC(C)/C=C(C)/C=C/C(=O)[C@H]1C(=O)O[C@@]2(C)C(=O)C=C3C=C([C@H]4C(=O)C=CC[C@@H]4C)OC=C3[C@@H]12 (some centres not stated) [LONGIROSTRERONE C] | 620 | – | 230 | – | Not Active | Not Active | –
CCC(C)CC(C)/C=C(C)/C=C/C(=O)C1=C2C3=COC([C@H]4C(=O)C[C@H](O)C[C@@H]4C)=CC3=CC(=O)[C@@]2(C)OC1=O (some centres not stated) [LONGIROSTRERONE D] | – | 18400 | 6380 | 38200 | – | – | Not Active
CCC(C)CC(C)/C=C(C)/C=C/C(=O)[C@H]1C(=O)O[C@@]2(C)C(=O)C=C3C=C([C@H]4C(=O)C[C@H](O)C[C@@H]4C)OC=C3[C@@H]12 (some centres not stated) [LONGIROSTRERONEA] | 630 | 3080 | 1040 | 240 | – | – | –
CCC(C)CC(C)/C=C(C)/C=C/C(=O)C[C@H]1C2=COC([C@H]3C(=O)C[C@H](O)C[C@@H]3C)=CC2=CC(=O)[C@]1(C)O (some centres not stated) [LONGIROSTRERONEB] | 3730 | – | 1520 | – | Not Active | Not Active | –
